In brackets after ≈: the same amount, converted by molar mass.
Assays:
[1] = system: Plasmodium falciparum; experiment: Increase in hemoglobin levels in chloroquine-sensitive synchronized ring stage of Plasmodium falciparum NF54 after 32 hrs by flow cytometric analysis; format: functional
Method in brief: (§1)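 Sorbitol-synchronized (5%) ring-stage cultures exposed to compound at multiples of IC50 for 32 h; trophozoites freed with 0.05% saponin, PBS-washed, counted by hemocytometer and flow cytometry. Hypotonic lysis/sonication, then sequential SDS/pyridine fractionation into hemoglobin, free heme and hemozoin (SDS/NaOH) fractions; each measured by UV-vis as Fe(III) heme-pyridine complex.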

[2] = system: Plasmodium falciparum; experiment: Decrease in hemozoine formation in chloroquine-sensitive synchronized ring stage of Plasmodium falciparum NF54 after 32 hrs by flow cytometric analysis; format: functional; method in brief: as §1
[3] = system: Plasmodium falciparum; experiment: Increase in free heme levels in chloroquine-sensitive synchronized ring stage of Plasmodium falciparum NF54 after 32 hrs by flow cytometric analysis; format: functional; method in brief: as §1
[4] = Half life in BALB/c mouse liver microsomes at 1 uM in presence of NADPH by LC-MS/MS analysis; format: ADME, microsome
Method in brief: (§2)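 Compound at 1 μM with 0.35 mg/ml male BALB/c mouse liver microsomes, 1 mM NADPH, 100 mM phosphate pH 7.4, 37 °C, 30 min; triplicate. Stopped by ice-cold acetonitrile with carbamazepine internal standard; parent loss by LC-MS/MS (ESI positive, MRM) as % remaining; scan data screened for putative metabolite fragments.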

[5] = Intrinsic clearance in BALB/c mouse liver microsomes at 1 uM in presence of NADPH by LC-MS/MS analysis; format: ADME, microsome; conditions: read-out: CLH; method in brief: as §2
[6] = Metabolic stability in BALB/c mouse liver microsomes assessed as parent compound remaining at 1 uM after 30 mins in presence of NADPH by LC-MS/MS analysis; format: ADME, microsome; conditions: read-out: Stability; method in brief: as §2
[7] = n-Octanol-buffer distribution coefficient, log D of the compound at pH 7.4 […] by HPLC based shake flask method; format: physicochemical
[8] = system: Liver; experiment: Drug metabolism in BALB/c mouse liver microsomes assessed as oxidation of quinoline core or pyridyl ring at 1 uM in presence of NADPH by mass spectrometric analysis; format: ADME, microsome; method in brief: as §2
[9] = system: Liver; experiment: Drug metabolism in BALB/c mouse liver microsomes assessed as N-dealkylation with oxidative deamination at 1 uM in presence of NADPH by mass spectrometric analysis; format: ADME, microsome; method in brief: as §2
[10] = system: Liver; experiment: Drug metabolism in BALB/c mouse liver microsomes assessed as oxidation of aldehyde to carboxylic acid at 1 uM in presence of NADPH by mass spectrometric analysis; format: ADME, microsome; method in brief: as §2
[11] = system: Plasmodium falciparum; experiment: Antiplasmodial activity against chloroquine-resistant synchronized trophozoite stage of Plasmodium falciparum 7G8 after 48 hrs by NBT dye based LDH assay; format: functional; conditions: 7G8, 48 h
[12] = system: Plasmodium falciparum; experiment: Resistance index, ratio of IC50 for chloroquine-resistant synchronized trophozoite stage of Plasmodium falciparum Dd2 to IC50 for chloroquine-sensitive synchronized trophozoite stage of Plasmodium falciparum NF54; format: functional
[13] = system: Liver; experiment: Drug metabolism in BALB/c mouse liver microsomes assessed as aldehyde reduction at 1 uM in presence of NADPH by mass spectrometric analysis; format: ADME, microsome; method in brief: as §2
[14] = system: Plasmodium falciparum; experiment: Antiplasmodial activity against chloroquine-sensitive synchronized trophozoite stage of Plasmodium falciparum NF54 after 48 hrs by NBT dye based LDH assay; format: functional; conditions: NF54, 48 h
[15] = system: Plasmodium falciparum; experiment: Resistance index, ratio of IC50 for chloroquine-resistant synchronized trophozoite stage of Plasmodium falciparum 7G8 to IC50 for chloroquine-sensitive synchronized trophozoite stage of Plasmodium falciparum NF54; format: functional
[16] = n-Octanol-buffer distribution coefficient, log D of the compound at pH 5 incubated for 4 hrs by UV-vis based shake flask method; format: physicochemical
[17] = Inhibition of beta hematin formation by detergent based assay
Method in brief: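 β-hematin formation from hematin in 1 M acetate buffer pH 4.9 with NP40 detergent, compound serially diluted from 20 mM DMSO stock; ~5 h at 37 °C. Free heme complexed with pyridine/acetone/HEPES pH 7.4 solution, absorbance at 405 nm; IC50 from dose-response curves.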

[18] = Kinetic solubility of compound in simulating fasting state biorelevant media at pH 6.5 after 2 hrs by shake flask method; format: physicochemical; conditions: fasted-state simulating biorelevant medium, read-out: Kinetic_solubility
[19] = system: Liver; experiment: Drug metabolism in BALB/c mouse liver microsomes assessed as N-dealkylation on tertiary amine at 1 uM in presence of NADPH by mass spectrometric analysis; format: ADME, microsome; method in brief: as §2
[20] = system: Plasmodium berghei; experiment: Antimalarial activity against chloroquine-sensitive Plasmodium berghei ANKA infected in C57BL/6 mouse assessed as supression of parasitemia at 30 mg/kg, po administered for 4 consecutive days starting at 2 hrs post infection by peter's test relative to control; format: functional
Method in brief: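 P. berghei ANKA passaged in C57BL/6 donor; test mice infected ip with 200 μL of 1 × 10⁷ parasitized erythrocytes in PBS. Oral dosing 30 mg/kg at 2 h post-infection, then daily D0–D3; PBS-dosed controls. Parasitemia read on D4 from Giemsa-stained, methanol-fixed tail thin films; suppression relative to control.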

[21] = Selectivity index, ratio of IC50 for CHO cells to IC50 for chloroquine-sensitive synchronized trophozoite stage of Plasmodium falciparum NF54; format: toxicity; conditions: hamster; read-out: Ratio IC50
[22] = system: CHO; experiment: Cytotoxicity against CHO cells by MTT assay; format: cell-based; conditions: Cricetulus griseus
Method in brief: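 MTT assay on CHO cells. DMSO stock diluted in complete medium; 10-fold serial dilutions, 6 concentrations from 100 to 0.001 μg/mL; emetine reference; triplicate on each occasion. IC50 from non-linear fit of full dose-response curves.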

[23] = system: Plasmodium falciparum; experiment: Antiplasmodial activity against chloroquine-resistant synchronized trophozoite stage of Plasmodium falciparum Dd2 after 48 hrs by NBT dye based LDH assay; format: functional; conditions: Dd2, 48 h
[24] = molecular target: Voltage-gated inwardly rectifying potassium channel KCNH2 (Homo sapiens, UniProt Q12809); experiment: Inhibition of human ERG expressed in CHO cells by automated patch clamp method; format: cell-based
Chain of Voltage-gated inwardly rectifying potassium channel KCNH2 (Q12809 whole entry): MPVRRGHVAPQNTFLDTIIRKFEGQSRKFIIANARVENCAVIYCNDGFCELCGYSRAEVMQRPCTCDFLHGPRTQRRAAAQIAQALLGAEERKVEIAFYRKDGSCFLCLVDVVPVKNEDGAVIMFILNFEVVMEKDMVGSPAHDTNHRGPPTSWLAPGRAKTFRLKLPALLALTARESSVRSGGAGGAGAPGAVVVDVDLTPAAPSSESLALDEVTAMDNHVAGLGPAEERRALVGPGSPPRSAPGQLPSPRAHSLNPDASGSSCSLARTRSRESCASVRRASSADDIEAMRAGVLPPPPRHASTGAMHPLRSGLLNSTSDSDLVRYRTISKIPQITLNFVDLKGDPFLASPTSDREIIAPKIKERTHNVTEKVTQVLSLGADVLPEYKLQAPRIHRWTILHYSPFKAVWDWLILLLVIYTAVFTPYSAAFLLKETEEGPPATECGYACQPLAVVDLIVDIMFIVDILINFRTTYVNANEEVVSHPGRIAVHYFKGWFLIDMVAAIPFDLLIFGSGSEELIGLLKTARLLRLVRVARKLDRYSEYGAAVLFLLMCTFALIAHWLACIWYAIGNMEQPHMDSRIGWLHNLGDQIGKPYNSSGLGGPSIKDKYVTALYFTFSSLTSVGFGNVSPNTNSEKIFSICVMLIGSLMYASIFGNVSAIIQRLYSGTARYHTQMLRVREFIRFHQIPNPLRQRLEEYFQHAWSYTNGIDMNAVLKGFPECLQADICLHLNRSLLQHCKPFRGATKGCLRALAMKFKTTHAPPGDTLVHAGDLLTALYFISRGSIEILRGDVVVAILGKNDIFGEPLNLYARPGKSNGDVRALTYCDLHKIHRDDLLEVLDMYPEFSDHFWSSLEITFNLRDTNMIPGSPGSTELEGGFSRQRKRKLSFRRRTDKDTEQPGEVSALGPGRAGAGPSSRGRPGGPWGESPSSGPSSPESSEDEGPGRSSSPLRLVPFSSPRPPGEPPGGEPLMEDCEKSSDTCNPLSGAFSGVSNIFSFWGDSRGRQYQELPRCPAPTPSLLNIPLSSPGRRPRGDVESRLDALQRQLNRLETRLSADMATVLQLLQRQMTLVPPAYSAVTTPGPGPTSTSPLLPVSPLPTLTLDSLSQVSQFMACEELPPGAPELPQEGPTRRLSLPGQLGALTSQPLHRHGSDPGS

SMILES	Activity [1]	Activity [2]	Activity [3]	half-life at 1 µM [4] [min]	CLint scaled at 1 µM [5] [mL/min/kg]	remaining at 0.5 h, 1 µM [6] [%]	logD [7]	Drug metabolism [8]	Drug metabolism [9]	Drug metabolism [10]	IC50 [11] [nM]	Ratio IC50 [12]	Drug metabolism [13]	IC50 [14] [nM]	Ratio IC50 [15]	logD at 4 h [16]	IC50 [17] [nM]	solubility kinetic at 2 h [18] [µM]	Activity [20] [%]	IC50 [23] [nM]	other results
CN(Cc1ccccc1)Cc1cccc(CNc2ccnc3cc(Cl)ccc23)c1 [listing 1 of 2 here]	Dose-dependent effect	Dose-dependent effect	Dose-dependent effect																		
Cc1ncc2n1-c1ccc(Cl)cc1C(c1ccccc1F)=NC2 [MIDAZOLAM]				4.74	1420	1.33															
CN(Cc1ccccn1)Cc1ccccc1CNc1ccnc2cc(C#N)ccc12	Dose-dependent effect	Dose-dependent effect	Dose-dependent effect	5.35	1250	2.08	3.8	Metabolite_Detected	Metabolite_Detected	Metabolite_Detected	307	1.3	Metabolite_Detected	127	2.4	0.81	16600	172 (≈ 67.8 µg/mL)	47.1	162	Drug metabolism [19]: Metabolite_Detected; selectivity ratio [21]: 218; IC50 [22]: 27600 nM
COC(=O)[C@H]1[C@H]2C[C@@H]3c4[nH]c5cc(OC)ccc5c4CCN3C[C@H]2C[C@@H](OC(=O)c2cc(OC)c(OC)c(OC)c2)[C@@H]1OC [RESERPINE]																		< 5			
CN(Cc1ccccn1)Cc1ccccc1CNc1ccnc2cc(Cl)ccc12	Dose-dependent effect	Dose-dependent effect	Dose-dependent effect	5.49	1220	2.32	3.79	Metabolite_Detected	Metabolite_Detected	Metabolite_Detected	184	2.5	Metabolite_Detected	54.4	3.4	0.9	17900	165 (≈ 66.4 µg/mL)	82.4	137	IC50 [24]: 870 nM; Drug metabolism [19]: Metabolite_Detected; selectivity ratio [21]: 740; IC50 [22]: 40200 nM
CN(Cc1cccc(CNc2ccnc3cc(Cl)ccc23)c1)Cc1ccccn1	Dose-dependent effect	Dose-dependent effect	Dose-dependent effect	5.89	1140	2.96	2.47	Metabolite_Detected	Metabolite_Detected	Metabolite_Detected	83.8	4.1	Metabolite_Detected	30.1	2.8	0.82	20800	59.8 (≈ 24.1 µg/mL)	97.8	124	Drug metabolism [19]: Metabolite_Detected; selectivity ratio [21]: 275; IC50 [22]: 8300 nM
C[C@H]1[C@H](OC(=O)CCC(=O)O)O[C@@H]2O[C@@]3(C)CC[C@H]4[C@H](C)CC[C@@H]1[C@@]24OO3 [ARTESUNATE]											7.7	2.6		5.6	1.4					14.3	
CN(Cc1ccc(CNc2ccnc3cc(Cl)ccc23)cc1)Cc1ccccn1	Dose-dependent effect	Dose-dependent effect	Dose-dependent effect	5.35	1250	2.08	2.85	Metabolite_Detected	Metabolite_Detected	Metabolite_Detected	114	3.9	Metabolite_Detected	38.5	3	0.84	17200	197 (≈ 79.2 µg/mL)	91.4	151	Drug metabolism [19]: Metabolite_Detected; selectivity ratio [21]: 408; IC50 [22]: 15700 nM
CCN(CC)CCCC(C)Nc1ccnc2cc(Cl)ccc12 (centres undefined)	Dose-dependent effect	Dose-dependent effect	Dose-dependent effect																		
CN(Cc1ccc(CNc2ccnc3cc(C#N)ccc23)cc1)Cc1ccccn1	Dose-dependent effect	Dose-dependent effect	Dose-dependent effect	6.22	1100	3.63	2.84	Metabolite_Detected	Metabolite_Detected	Metabolite_Detected	134	1.9	Metabolite_Detected	76.4	1.8	1	24800	144 (≈ 56.5 µg/mL)	98	146	Drug metabolism [19]: Metabolite_Detected; selectivity ratio [21]: 146; IC50 [22]: 11200 nM
CCN(CC)CCCC(C)Nc1ccnc2cc(Cl)ccc12 (centres undefined) [CHLOROQUINE]																			91.2		
CCN(CC)CCCC(C)Nc1ccnc2cc(Cl)ccc12 (centres undefined) [CHLOROQUINE PHOSPHATE]																	26100				
CN(Cc1ccccc1)Cc1cccc(CNc2ccnc3cc(Cl)ccc23)c1.Cl				6.15	1110	3.57	3.56	Metabolite_Detected	Metabolite_Detected	Metabolite_Detected	69.6	3.1	Metabolite_Detected	14.4	4.8	1.33	13400	51.8	97.5	44.5	Drug metabolism [19]: Metabolite_Detected; selectivity ratio [21]: 660; IC50 [22]: 9500 nM
CN(Cc1ccccc1)Cc1cccc(CNc2ccnc3cc(Cl)ccc23)c1 [listing 2 of 2 here]																			99.9		

From ChEMBL document CHEMBL4024765 (J Med Chem, 2017)
